The source made the active and inactive calls. No cut-off for these calls is given here.
Key:
Mus musculus [1] = organism: Mus musculus; assay: Inhibition of recombinant full-length mouse PI3K p110alpha/p85alpha H1047R mutant at 10 uM using phosphatidylinositol-4, 5-bisphosphate as substrate measured after 40 mins by HTRF assay
[2] = biological target: Calcium/calmodulin-dependent protein kinase type IV (Homo sapiens) (UniProt Q16566); assay: Inhibition of recombinant full-length human CaMK4 at 10 uM using calmodulin as substrate measured after 40 mins in presence of [gamma33P]ATP by scintillation counting method
[3] = biological target: ATPase family AAA domain-containing protein 2 (Homo sapiens) (UniProt Q6PL18); assay: Binding affinity to human N-terminal His-tagged ATAD2 assessed as change in melting temperature at 10 uM by SYPRO orange dye-based fluorescence assay
Procedure, shortened: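 Thermal shift with His-tagged human bromodomain at 2 μM final in 10 mM HEPES pH 7.5, 500 mM NaCl. Compound at 10 μM final with 0.1% DMSO; SYPRO Orange at 1:1000. Equilibrated 3 min at 25 °C, then heated from 25 to 95 °C at 1 °C/min. Melting temperature shift taken from fluorescence; at least duplicate.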

[4] = biological target: Vascular endothelial growth factor receptor 2 (Homo sapiens) (UniProt P35968); assay: Inhibition of recombinant human KDR (790 to end residues) at 10 uM using myelin basic protein substrate measured after 40 mins in presence of [gamma33P]ATP by scintillation counting method
[5] = biological target: Serine/threonine-protein kinase WNK4 (Homo sapiens) (UniProt Q96J92); assay: Inhibition of human WNK4 using myelin basic protein as substrate measured after 120 mins in presence of [gamma33P]ATP by scintillation counting method
[6] = biological target: Rhodopsin kinase GRK1 (Homo sapiens) (UniProt Q15835); assay: Inhibition of recombinant full-length human GRK1 at 10 uM using KKKKERLLDDRHDSGLDSMKDEE as substrate measured after 40 mins in presence of [gamma33P]ATP by scintillation counting method
Chain of Rhodopsin kinase GRK1 (Homo sapiens) (Q15835 whole entry): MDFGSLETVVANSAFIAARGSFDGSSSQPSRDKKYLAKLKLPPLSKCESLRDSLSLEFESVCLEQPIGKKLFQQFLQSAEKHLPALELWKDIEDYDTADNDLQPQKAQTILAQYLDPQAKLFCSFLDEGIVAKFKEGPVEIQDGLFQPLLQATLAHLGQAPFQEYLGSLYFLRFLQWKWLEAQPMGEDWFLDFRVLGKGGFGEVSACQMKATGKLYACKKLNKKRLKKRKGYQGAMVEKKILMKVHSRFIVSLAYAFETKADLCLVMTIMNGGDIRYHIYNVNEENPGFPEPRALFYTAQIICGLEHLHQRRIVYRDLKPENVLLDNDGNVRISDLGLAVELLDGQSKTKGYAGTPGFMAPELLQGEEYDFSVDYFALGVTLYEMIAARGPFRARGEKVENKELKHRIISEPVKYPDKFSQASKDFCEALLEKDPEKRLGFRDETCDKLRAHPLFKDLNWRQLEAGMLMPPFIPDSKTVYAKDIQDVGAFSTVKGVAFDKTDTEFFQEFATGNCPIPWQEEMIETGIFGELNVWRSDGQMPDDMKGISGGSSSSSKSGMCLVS

[7] = biological target: MAP kinase-interacting serine/threonine-protein kinase 2 (Homo sapiens) (UniProt Q9HBH9); assay: Inhibition of recombinant full-length human Mnk2 at 10 uM using myelin basic protein as substrate measured after 40 mins in presence of [gamma33P]ATP by scintillation counting method
[8] = tested on: Hepatocyte growth factor receptor (Homo sapiens), P08581 [M1250T]; assay: Inhibition of recombinant human MET A1209G/V1290L/M1268T mutant (974 to end residues) at 10 uM using KKKGQEEEYVFIE as substrate measured after 40 mins in presence of [gamma33P]ATP by scintillation counting method
Chain of Hepatocyte growth factor receptor (Homo sapiens), P08581 [M1250T] (P08581 whole entry M1250T): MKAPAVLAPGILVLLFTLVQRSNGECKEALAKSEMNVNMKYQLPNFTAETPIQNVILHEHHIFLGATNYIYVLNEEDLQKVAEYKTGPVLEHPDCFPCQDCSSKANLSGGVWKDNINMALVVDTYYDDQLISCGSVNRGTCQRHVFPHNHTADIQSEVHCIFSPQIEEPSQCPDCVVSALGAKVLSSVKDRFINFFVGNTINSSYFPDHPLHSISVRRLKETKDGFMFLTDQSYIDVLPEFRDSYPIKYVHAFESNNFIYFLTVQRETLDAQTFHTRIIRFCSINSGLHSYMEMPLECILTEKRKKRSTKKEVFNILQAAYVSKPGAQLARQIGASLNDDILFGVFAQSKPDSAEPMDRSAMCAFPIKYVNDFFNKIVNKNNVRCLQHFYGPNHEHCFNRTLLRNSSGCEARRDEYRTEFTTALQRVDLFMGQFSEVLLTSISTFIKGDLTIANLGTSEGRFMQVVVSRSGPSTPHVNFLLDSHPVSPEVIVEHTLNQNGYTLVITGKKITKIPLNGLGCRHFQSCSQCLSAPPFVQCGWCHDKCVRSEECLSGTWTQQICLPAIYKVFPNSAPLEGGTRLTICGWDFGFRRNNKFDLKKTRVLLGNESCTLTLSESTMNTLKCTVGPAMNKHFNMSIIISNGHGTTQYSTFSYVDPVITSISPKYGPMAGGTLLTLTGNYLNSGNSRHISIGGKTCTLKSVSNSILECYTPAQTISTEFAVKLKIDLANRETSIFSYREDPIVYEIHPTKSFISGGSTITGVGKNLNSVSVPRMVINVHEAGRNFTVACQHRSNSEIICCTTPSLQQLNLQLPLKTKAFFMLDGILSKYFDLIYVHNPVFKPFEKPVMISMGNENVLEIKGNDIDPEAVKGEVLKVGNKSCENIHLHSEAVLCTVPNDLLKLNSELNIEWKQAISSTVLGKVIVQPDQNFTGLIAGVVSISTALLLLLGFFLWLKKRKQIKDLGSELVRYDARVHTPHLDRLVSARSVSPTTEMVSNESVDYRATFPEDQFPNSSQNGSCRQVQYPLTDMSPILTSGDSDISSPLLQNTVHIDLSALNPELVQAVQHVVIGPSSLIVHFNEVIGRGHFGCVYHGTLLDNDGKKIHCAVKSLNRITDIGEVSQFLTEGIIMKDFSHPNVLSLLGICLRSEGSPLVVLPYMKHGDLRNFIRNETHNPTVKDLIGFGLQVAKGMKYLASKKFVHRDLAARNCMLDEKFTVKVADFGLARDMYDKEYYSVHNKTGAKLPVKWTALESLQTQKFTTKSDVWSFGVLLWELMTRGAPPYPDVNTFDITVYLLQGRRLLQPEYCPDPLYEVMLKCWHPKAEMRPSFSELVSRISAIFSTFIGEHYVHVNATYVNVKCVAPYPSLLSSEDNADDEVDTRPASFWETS

[9] = biological target: Calcium/calmodulin-dependent protein kinase type 1D (Homo sapiens) (UniProt Q8IU85); assay: Inhibition of recombinant full-length human CaMK1delta at 10 uM using calmodulin as substrate measured after 40 mins in presence of [gamma33P]ATP by scintillation counting method
[10] = tested on: TGF-beta receptor type-1 (Homo sapiens), P36897 [T204D]; assay: Inhibition of human TGFBR1 T204D mutant (200 to end residues) using casein as substrate measured after 40 mins in presence of [gamma33P]ATP by scintillation counting method
[11] = biological target: Protein kinase C iota type (Homo sapiens) (UniProt P41743); assay: Inhibition of recombinant full-length human PKCiota at 10 uM using ERMRPRKRQGSVRRRV as substrate measured after 40 mins in presence of [gamma33P]ATP by scintillation counting method
[12] = biological target: Serine/threonine-protein kinase pim-2 (Homo sapiens) (UniProt Q9P1W9); assay: Inhibition of recombinant human Pim2 (2 to end residues) at 10 uM using RSRHSSYPAGT as substrate measured after 40 mins in presence of [gamma33P]ATP by scintillation counting method
Chain of Serine/threonine-protein kinase pim-2 (Homo sapiens) (Q9P1W9 whole entry, looked up): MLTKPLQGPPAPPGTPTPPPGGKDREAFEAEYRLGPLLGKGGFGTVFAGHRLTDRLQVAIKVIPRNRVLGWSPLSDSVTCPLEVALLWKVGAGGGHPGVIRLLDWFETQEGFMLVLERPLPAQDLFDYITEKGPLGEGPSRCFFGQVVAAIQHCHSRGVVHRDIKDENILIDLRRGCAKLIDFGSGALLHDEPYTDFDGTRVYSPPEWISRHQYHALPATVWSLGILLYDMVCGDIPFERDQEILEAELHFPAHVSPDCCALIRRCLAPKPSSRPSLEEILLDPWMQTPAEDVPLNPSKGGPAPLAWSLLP

[13] = biological target: Transient receptor potential cation channel subfamily M member 7 (Homo sapiens) (UniProt Q96QT4); assay: Inhibition of recombinant human CHAK1 (1180 to end residues) at 10 uM using myelin basic protein as substrate measured after 40 mins in presence of [gamma33P]ATP by scintillation counting method
[14] = biological target: Protein kinase C epsilon type (Homo sapiens) (UniProt Q02156); assay: Inhibition of recombinant human PKCepsilon (2 to end residues) at 10 uM using ERMRPRKRQGSVRRRV as substrate measured after 40 mins in presence of [gamma33P]ATP by scintillation counting method
Chain of Protein kinase C epsilon type (Homo sapiens) (Q02156 whole entry, looked up): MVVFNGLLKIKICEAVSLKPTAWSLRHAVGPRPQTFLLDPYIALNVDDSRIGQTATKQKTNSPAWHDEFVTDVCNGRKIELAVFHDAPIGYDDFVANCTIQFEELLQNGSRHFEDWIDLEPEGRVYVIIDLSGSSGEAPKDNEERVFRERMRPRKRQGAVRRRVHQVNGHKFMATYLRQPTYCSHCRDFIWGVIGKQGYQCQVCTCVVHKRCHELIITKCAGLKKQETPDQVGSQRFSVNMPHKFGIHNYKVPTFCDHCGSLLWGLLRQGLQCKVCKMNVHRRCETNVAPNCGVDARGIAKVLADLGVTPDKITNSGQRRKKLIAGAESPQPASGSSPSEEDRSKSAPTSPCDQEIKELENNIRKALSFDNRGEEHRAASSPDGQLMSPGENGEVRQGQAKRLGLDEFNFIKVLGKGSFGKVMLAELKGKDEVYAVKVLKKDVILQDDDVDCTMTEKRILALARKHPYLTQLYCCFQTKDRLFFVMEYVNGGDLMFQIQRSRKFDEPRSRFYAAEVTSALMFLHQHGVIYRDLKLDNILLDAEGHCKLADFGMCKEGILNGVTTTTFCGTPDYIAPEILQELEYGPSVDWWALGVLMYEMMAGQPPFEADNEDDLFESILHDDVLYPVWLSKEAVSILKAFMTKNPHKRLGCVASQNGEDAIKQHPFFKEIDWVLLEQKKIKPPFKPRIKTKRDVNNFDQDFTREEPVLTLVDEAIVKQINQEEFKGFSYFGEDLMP

Homo sapiens [15] = organism: Homo sapiens; assay: Inhibition of recombinant human ARAF Y301D/ Y302D mutant (273 to end residues) at 10 uM using myelin basic protein as substrate measured after 40 mins in presence of [gamma33P]ATP by scintillation counting method
Mus musculus [16] = organism: Mus musculus; assay: Inhibition of recombinant full-length mouse PI3K p110beta/p85beta R123L mutant at 10 uM using phosphatidylinositol-4, 5-bisphosphate as substrate measured after 40 mins by HTRF assay
[17] = biological target: [Pyruvate dehydrogenase (acetyl-transferring)] kinase isozyme 2, mitochondrial (Homo sapiens) (UniProt Q15119); assay: Inhibition of human PDHK2 at 10 uM by radiometric method
Procedure, shortened: (§1)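 Kinase panel of 422 kinases screened by Eurofins KinaseProfiler at a single test-compound concentration of 10 µM.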

Homo sapiens [18] = organism: Homo sapiens; assay: Inhibition of recombinant full-length human PI3K p110alpha/p65alpha (1 to 571 residues) at 10 uM using phosphatidylinositol-4, 5-bisphosphate as substrate measured after 40 mins by HTRF assay
[19] = biological target: Casein kinase I isoform epsilon (Homo sapiens) (UniProt P49674); assay: Inhibition of human CK1epsilon at 10 uM using KRRRALS(p)VASLPGL as substrate measured after 120 mins in presence of [gamma33P]ATP by scintillation counting method; procedure, shortened: as §1
Chain of Casein kinase I isoform epsilon (Homo sapiens) (P49674 whole entry, looked up, canonical isoform): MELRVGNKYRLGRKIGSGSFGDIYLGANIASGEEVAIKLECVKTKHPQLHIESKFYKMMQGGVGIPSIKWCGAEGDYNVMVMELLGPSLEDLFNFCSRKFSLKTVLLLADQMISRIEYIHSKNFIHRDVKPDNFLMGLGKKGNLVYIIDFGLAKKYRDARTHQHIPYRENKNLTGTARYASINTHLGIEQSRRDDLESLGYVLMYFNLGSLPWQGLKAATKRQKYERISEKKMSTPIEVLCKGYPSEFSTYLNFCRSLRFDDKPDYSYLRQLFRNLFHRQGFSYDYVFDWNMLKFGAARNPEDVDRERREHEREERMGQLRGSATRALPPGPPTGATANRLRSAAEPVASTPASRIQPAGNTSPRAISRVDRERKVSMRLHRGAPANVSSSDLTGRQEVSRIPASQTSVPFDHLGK

[20] = biological target: Tyrosine-protein kinase Srms (Homo sapiens) (UniProt Q9H3Y6); assay: Inhibition of human SRMS at 10 uM by radiometric method; procedure, shortened: as §1
Chain of Tyrosine-protein kinase Srms (Homo sapiens) (Q9H3Y6 whole entry): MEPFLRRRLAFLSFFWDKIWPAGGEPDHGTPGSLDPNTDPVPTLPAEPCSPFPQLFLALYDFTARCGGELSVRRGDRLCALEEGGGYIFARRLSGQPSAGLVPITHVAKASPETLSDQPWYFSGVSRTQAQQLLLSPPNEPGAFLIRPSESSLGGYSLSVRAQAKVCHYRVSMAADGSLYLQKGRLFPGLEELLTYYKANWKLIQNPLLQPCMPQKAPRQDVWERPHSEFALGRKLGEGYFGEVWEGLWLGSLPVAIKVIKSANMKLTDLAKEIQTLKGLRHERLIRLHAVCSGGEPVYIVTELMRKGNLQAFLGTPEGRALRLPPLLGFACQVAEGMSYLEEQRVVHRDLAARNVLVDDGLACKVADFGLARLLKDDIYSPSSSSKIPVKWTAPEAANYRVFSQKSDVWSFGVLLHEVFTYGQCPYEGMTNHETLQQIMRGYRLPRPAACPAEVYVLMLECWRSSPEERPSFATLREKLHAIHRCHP

[21] = biological target: Protein kinase C zeta type (Homo sapiens) (UniProt Q05513); assay: Inhibition of recombinant human PKCzeta (2 to end residues) at 10 uM using ERMRPRKRQGSVRRRV as substrate measured after 40 mins in presence of [gamma33P]ATP by scintillation counting method
Chain of Protein kinase C zeta type (Homo sapiens) (Q05513 whole entry): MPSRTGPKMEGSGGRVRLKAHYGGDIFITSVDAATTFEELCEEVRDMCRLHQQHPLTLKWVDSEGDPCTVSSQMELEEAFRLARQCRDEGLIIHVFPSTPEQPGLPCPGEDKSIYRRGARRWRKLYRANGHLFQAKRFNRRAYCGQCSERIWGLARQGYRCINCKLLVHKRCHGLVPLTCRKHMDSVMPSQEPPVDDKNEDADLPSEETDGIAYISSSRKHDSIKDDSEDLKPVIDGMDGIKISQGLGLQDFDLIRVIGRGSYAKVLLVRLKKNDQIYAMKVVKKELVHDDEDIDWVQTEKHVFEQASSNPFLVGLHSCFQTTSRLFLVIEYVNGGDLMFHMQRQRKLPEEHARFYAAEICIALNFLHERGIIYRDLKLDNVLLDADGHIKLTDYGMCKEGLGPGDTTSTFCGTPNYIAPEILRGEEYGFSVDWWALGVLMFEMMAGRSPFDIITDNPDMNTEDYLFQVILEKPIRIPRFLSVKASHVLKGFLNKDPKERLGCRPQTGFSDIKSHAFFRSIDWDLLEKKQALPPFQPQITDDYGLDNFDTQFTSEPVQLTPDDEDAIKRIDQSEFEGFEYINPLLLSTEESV

[22] = biological target: Proto-oncogene tyrosine-protein kinase Src (Homo sapiens) (UniProt P12931); assay: Inhibition of recombinant full-length human SRC at 10 uM using Cdc2 peptide as substrate measured after 40 mins in presence of [gamma33P]ATP by scintillation counting method
Chain of Proto-oncogene tyrosine-protein kinase Src (Homo sapiens) (P12931 2-536 limits assumed): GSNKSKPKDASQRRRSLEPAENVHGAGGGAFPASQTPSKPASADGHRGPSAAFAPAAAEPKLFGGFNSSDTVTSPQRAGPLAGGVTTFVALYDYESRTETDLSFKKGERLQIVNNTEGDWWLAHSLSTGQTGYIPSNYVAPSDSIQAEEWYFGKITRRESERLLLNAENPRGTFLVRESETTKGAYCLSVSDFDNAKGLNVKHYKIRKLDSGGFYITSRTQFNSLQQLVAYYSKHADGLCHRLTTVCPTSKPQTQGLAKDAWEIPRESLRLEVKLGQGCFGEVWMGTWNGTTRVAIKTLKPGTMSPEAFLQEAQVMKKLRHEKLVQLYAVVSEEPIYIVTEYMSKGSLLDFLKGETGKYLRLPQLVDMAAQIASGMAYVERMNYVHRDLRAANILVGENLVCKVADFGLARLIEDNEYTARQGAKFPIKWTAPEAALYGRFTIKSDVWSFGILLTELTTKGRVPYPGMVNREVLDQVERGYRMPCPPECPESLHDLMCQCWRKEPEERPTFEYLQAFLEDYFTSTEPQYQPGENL

[23] = biological target: Citron Rho-interacting kinase (Homo sapiens) (UniProt O14578); assay: Inhibition of recombinant human CRIK at 10 uM using KKLRRTLSVA as substrate measured after 120 mins in presence of [gamma33P]ATP by scintillation counting method
[24] = tested on: Eukaryotic elongation factor 2 kinase (Homo sapiens), O00418 [H23R]; assay: Inhibition of recombinant human EEF2K H23R mutant (2 to end residues) at 10 uM using RKKFGESEKTKTKEFL as substrate measured after 40 mins in presence of [gamma33P]ATP by scintillation counting method

Question: CN1C[C@H](Nc2nc3cc[nH]c3c(=O)n2C)C[C@H](c2ccc3c(c2)OCCO3)C1 was tested. Which inhibition (Mus musculus [1]) did it give?
Answer: The inhibition was “inactive”.

Question: What about the inhibition [2] of the same compound?
Answer: Its inhibition is “inactive”.

Question: And the ΔTm [3]?
Answer: The ΔTm was 0.3 °C.

Question: And the inhibition [4]?
Answer: The inhibition was “inactive”.

Question: What about the inhibition [5] of the same compound?
Answer: The inhibition was “inactive”.

Question: And the inhibition [6]?
Answer: Its inhibition is “inactive”.

Question: And the inhibition [7]?
Answer: Its inhibition is “inactive”.

Question: And the inhibition [8]?
Answer: Its inhibition is “inactive”.

Question: What about the inhibition [9] of the same compound?
Answer: Its inhibition is “inactive”.

Question: What about the inhibition [10] of the same compound?
Answer: The inhibition was “inactive”.

Question: What about the inhibition [11] of the same compound?
Answer: The inhibition was “inactive”.

Question: And the inhibition [12]?
Answer: The inhibition was “inactive”.

Question: What about the inhibition [13] of the same compound?
Answer: The inhibition was “inactive”.

Question: What about the inhibition [14] of the same compound?
Answer: The inhibition was “inactive”.

Question: And the inhibition (Homo sapiens [15])?
Answer: The inhibition was “inactive”.

Question: What about the inhibition (Mus musculus [16]) of the same compound?
Answer: The inhibition was “inactive”.

Question: What about the inhibition [17] of the same compound?
Answer: The inhibition was “inactive”.

Question: And the inhibition (Homo sapiens [18])?
Answer: The inhibition was “inactive”.

Question: What about the inhibition [19] of the same compound?
Answer: Its inhibition is “inactive”.

Question: What about the inhibition [20] of the same compound?
Answer: The inhibition was “inactive”.

Question: What about the inhibition [21] of the same compound?
Answer: Its inhibition is “inactive”.

Question: What about the inhibition [22] of the same compound?
Answer: Its inhibition is “inactive”.

Question: And the inhibition [23]?
Answer: Its inhibition is “inactive”.

Question: And the inhibition [24]?
Answer: Its inhibition is “inactive”.
